Laboratory results from ChEMBL document CHEMBL3352302, “Synthesis of new compounds with promising antiviral properties against group A and B Human Rhinoviruses” (Bioorg Med Chem, 2014).
Values after ≈ are worked out from the molar mass of the structure shown. Active and inactive are the calls of the source. The rule behind the calls is not given here.

Assays:
[1] = Cytotoxicity against human HeLa cells after 24 to 72 hrs by MTT assay; type: cell-based; conditions: read-out: CD50 (the source's name)
Summary of the method: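 HeLa (Ohio strain) monolayers in DMEM with 1% non-essential amino acids, penicillin/streptomycin and 10% FCS at 37 °C, 5% CO₂, exposed to various compound concentrations. Morphology (rounding, shrinking, detachment) was checked by light microscopy at 24, 48 and 72 h, and viability read by MTT colorimetry. CD₅₀ is the concentration reducing control absorbance by 50%.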

rhinovirus A39 = assay: Antiviral activity against Human rhinovirus 39 assessed as reduction in virus yield after 24 to 36 hrs by agar plaque assay; type: functional; conditions: Rhinovirus A; read-out: ID50 (the source's name)
Summary of the method: (§1)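 Virus-yield reduction: infected monolayers given serial dilutions of compound, incubated 24–36 h at 33 °C, 3% CO₂ until cytopathic effect in controls was almost total. Monolayers then frozen and thawed; virus in supernatant titrated by plaque assay (50% plaque reduction in Hep-2 cells). ID₅₀ is the concentration inhibiting plaque formation by 50%, from dose–response curves by linear regression.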

rhinovirus B14 [2] = assay: Antiviral activity against Human rhinovirus 14 assessed as reduction in virus yield after 24 to 36 hrs by agar plaque assay; type: functional; conditions: Rhinovirus B; read-out: ID50 (the source's name); summary of the method: as §1
[3] = Protective index, ratio of CD50 for human HeLa cells to ID50 for Human rhinovirus 39
Summary of the method: (§2)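 PI = CD₅₀/ID₅₀. For CD₅₀, HeLa (Ohio strain) monolayers in DMEM with 10% fetal calf serum were exposed to a range of compound concentrations at 37 °C, 5% CO₂. Morphology was checked by light microscopy at 24, 48 and 72 h. Viability read by MTT; CD₅₀ = concentration reducing control absorbance by 50%. ID₅₀ came from the plaque-reduction virus-yield assay.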

[4] = Protective index, ratio of CD50 for human HeLa cells to ID50 for Human rhinovirus 14; summary of the method: as §2
rhinovirus B14 [5] = assay: Antiviral activity against Human rhinovirus 14 assessed as reduction in virus yield at 5 ug/ml added 4 to 5 hrs after infection by agar plaque assay; type: functional, organism-based
Summary of the method: (§3)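 HRV14 (group A, ATCC; working stocks prepared as cellular lysates in DMEM with 2% heat-inactivated FCS). Compound was added to cells at different times, from h −1 to several hours post infection, and incubated 24–36 h at 33 °C, 3% CO₂ until cytopathic effect in controls was almost total. Monolayers were then freeze-thawed and supernatant virus titrated by plaque assay.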

rhinovirus B14 [6] = assay: Antiviral activity against Human rhinovirus 14 assessed as reduction in virus yield at 5 ug/ml added within 3 hrs after infection by agar plaque assay; type: functional, organism-based; summary of the method: as §3
rhinovirus B14 [7] = assay: Reversible antiviral activity against Human rhinovirus 14 assessed as reduction in virus yield by agar plaque assay; type: functional, organism-based

| SMILES | CC50 [1] | IC50 (rhinovirus A39) | IC50 (rhinovirus B14 [2]) | PI [3] | PI [4] | Activity (rhinovirus B14 [5]) | Activity (rhinovirus B14 [6]) | Activity (rhinovirus B14 [7]) |
| --- | --- | --- | --- | --- | --- | --- | --- | --- |
| CC(=O)c1ccc(OCCCOCc2ccc3c(c2)OCO3)cc1 | 50 µg/mL (≈ 152 µM) | 6 µg/mL (≈ 18.3 µM) | 6 µg/mL (≈ 18.3 µM) | 8 | 8 | – | – | – |
| Fc1ccc(OCCCOc2ccc3c(c2)OCO3)cc1 | 25 µg/mL (≈ 86.1 µM) | 25 µg/mL (≈ 86.1 µM) | 25 µg/mL (≈ 86.1 µM) | 1 | 1 | – | – | – |
| CCOc1nc2ccc(OCCCOc3ccc(C#N)cc3)cc2o1 | 50 µg/mL (≈ 148 µM) | 1.5 µg/mL (≈ 4.43 µM) | 25 µg/mL (≈ 73.9 µM) | 33 | 2 | – | – | – |
| Cc1cc(OCCCOc2ccc3c(c2)OCO3)on1 | 50 µg/mL (≈ 180 µM) | 12 µg/mL (≈ 43.3 µM) | 25 µg/mL (≈ 90.2 µM) | 4 | 2 | – | – | – |
| CCOC(=O)c1ccc(OCCC2CCN(c3ccc(C)nn3)CC2)cc1 [PIRODAVIR] | 3.1 µg/mL (≈ 8.39 µM) | 0.006 µg/mL (≈ 0.0162 µM) | 0.012 µg/mL (≈ 0.0325 µM) | 516 | 258 | inactive | Active | – |
| CCOc1nc2ccc(OCCCOc3ccc4c(c3)OCO4)cc2o1 | 200 µg/mL (≈ 560 µM) | 12 µg/mL (≈ 33.6 µM) | 25 µg/mL (≈ 70 µM) | 16 | 8 | – | – | – |
| CC(=O)c1ccc(OCCCOCCc2cc(C)no2)cc1 | 50 µg/mL (≈ 165 µM) | 6 µg/mL (≈ 19.8 µM) | 25 µg/mL (≈ 82.4 µM) | 8 | 2 | – | – | – |
| CC(=O)c1ccc(OCCCOc2ccc3c(c2)OCO3)cc1 | 25 µg/mL (≈ 79.5 µM) | 25 µg/mL (≈ 79.5 µM) | 25 µg/mL (≈ 79.5 µM) | 1 | 1 | – | – | – |
| CCOc1nc2ccc(OCCCOc3ccc(C(C)=O)cc3)cc2o1 | 200 µg/mL (≈ 563 µM) | 0.1 µg/mL (≈ 0.281 µM) | 0.5 µg/mL (≈ 1.41 µM) | 2000 | 400 | inactive | Active | Active |
| Cc1cc(CCOCCCOc2ccc3c(c2)OCO3)on1 | 50 µg/mL (≈ 164 µM) | 50 µg/mL (≈ 164 µM) | 50 µg/mL (≈ 164 µM) | 1 | 1 | – | – | – |
| CCOC(=O)c1ccc(OCCCOCCc2cc(C)no2)cc1 | 50 µg/mL (≈ 150 µM) | 0.07 µg/mL (≈ 0.21 µM) | 0.07 µg/mL (≈ 0.21 µM) | 714 | 714 | – | – | – |
